According to PubChem BioAssay AID1046 (PCMD, 2008):
Hit rate of the full screen: of about 220,000 compounds, about 560 (0.25%) were called active. The sample as a whole holds a higher share of actives than the screen did. Unmarked numbers belong to inactive results.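 The calls were made as follows: active = inhibition at or above 40%; inactive = inhibition below 40%.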

biological target: Prothrombin (Homo sapiens) (UniProt P00734); assay: blockers of thrombin peptide substrate cleavage – biochemical, 1536-well, fluorogenic AMC substrate, counter-screen for coagulation protease inhibitor project, primary screen (AID 1046); conditions: alpha-thrombin, Boc-VPR-AMC fluorogenic substrate cleavage; at 5 µM; hits give high values;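 also: 0% = enzyme with no compound and 100% = wells without enzyme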
In short: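 Assay system: human alpha-thrombin enzyme. Reagent: Boc-VPR-AMC substrate, 15 µM final. Compound dosing: one concentration per compound, 5 µM, with 0.2% DMSO. Incubation: room-temperature reaction. Technique: AMC fluorescence, 355/460 nm. Measure: % inhibition relative to enzyme controls and enzyme-free blanks.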

Going from CN1CCN(CCC(=O)N/N=C/C=C2\N(C)c3ccccc3C2(C)C)CC1 to CCN(CC)C(=O)CC1(c2ccccc2OC)CCOC(C(C)C)C1 (configuration not stated), the inhibition rises from -4.81% to -1.89%.

Compared with CC(C)(C)NC(=O)c1cccc(NC(=O)Cc2ccc(Br)cc2)c1, Cc1cccc(NC(=S)Nc2ccc(Br)cc2)c1 is higher in inhibition: -6.49% for the first, 3.41% for the second.

First: CC(=O)NNC(=O)c1csc(Cc2c(Cl)sc3ccc(Cl)cc23)n1
Second: O=C(CCCOc1ccc(Cl)cc1Cl)NNC(=O)C1CCC1
The inhibition of the first is higher: -1.7% for the first, -6.08% for the second.

Going from CCOC(=O)C1CCN(c2c(Nc3cc(C)cc(C)c3)c(=O)c2=O)CC1 to COc1ccc(S(=O)(=O)N2CCC(C(=O)OCC(=O)c3ccccc3)CC2)cc1[N+](=O)[O-], the inhibition rises from -1.29% to 0.56%.

Going from CS(=O)(=O)n1nc(-c2ccco2)nc1N to CSc1nc(-c2ccco2)nn1C(=O)c1ccccc1Cl, the inhibition falls from 1.66% to 0.04%.

First: O=C(c1cccc(S(=O)(=O)N2CCCC2)c1)N(Cc1ccco1)C1CCS(=O)(=O)C1 (configuration not stated)
Second: O=C(c1cccc([N+](=O)[O-])c1)N1CCN(C(=O)c2ccco2)CC1
The inhibition of the first is higher: -1.64% for the first, -2.02% for the second.

Compared with COC(=O)C(NS(=O)(=O)c1ccc(F)cc1)c1ccccc1 (configuration not stated), O=C(NNC(=S)Nc1ccc(F)cc1)[C@H]1C[C@@H]1c1ccccc1 is lower in inhibition: 5.5% for the first, -10.3% for the second.

Compared with CC(=O)NC(NC(=S)Nc1c(C)n(C)n(-c2ccccc2)c1=O)C(Cl)(Cl)Cl (configuration not stated), Cn1sc(NC(=O)c2ccccc2)nc1=O is higher in inhibition: -5.85% for the first, 3.97% for the second.

First: CCn1c(-c2cccnc2Cl)nc2cc(C)c(C)cc21
Second: COc1ccccc1-c1noc(CSc2nc(C)cc(=O)[nH]2)n1
The inhibition of the first is higher: 0.78% for the first, -11.8% for the second.

Compared with Cc1ccccc1CC1(CO)CCCN(C(=O)c2cc(-c3ccccc3)no2)C1 (configuration not stated), COc1ccccc1C(=O)n1nc(-c2ccccc2)nc1N is higher in inhibition: -8.1% for the first, 19.2% for the second.

Compared with CC(C)CC(CC(C)C)=NNC(=O)c1ccc(CSc2nncn2C)cc1, Cc1nc(SCc2ccc(F)cc2)c([N+](=O)[O-])[nH]1 is lower in inhibition: 6.95% for the first, -2.86% for the second.

Compared with CCn1ncc(CNC(=O)C2(C)CC2(Br)Br)c1C (configuration not stated), CCC(=O)NCc1cc(-c2nn(C)c(=O)c3ccccc23)ccc1OC is higher in inhibition: -5.28% for the first, 2.19% for the second.

First: CC1(C)CC(=O)c2cnc3nc4ccccc4n3c2C1
Second: OC1CSc2nc3ccccc3n2C1 (configuration not stated)
The inhibition of the first is lower: -14.5% for the first, 0.85% for the second.

First: Cc1ccc(C)c2[nH]c(=O)c(CN(Cc3cccnc3)C(=S)NCc3ccco3)cc12
Second: CC(=O)C1=C(O)C(=O)N(c2cccnc2)C1c1ccc([N+](=O)[O-])cc1 (configuration not stated)
The inhibition of the first is lower: -27% for the first, 2.53% for the second.

First: COc1ccccc1N1CCN(c2ccc([N+](=O)[O-])nc2)CC1
Second: CC1(C)Cc2cccc(OCC(=O)N3CCN(c4ccc([N+](=O)[O-])cc4)CC3)c2O1
The inhibition of the first is higher: 1.48% for the first, -1.43% for the second.

Compared with COc1ccc(CN2CCC(c3nc4ccc(Cl)cc4[nH]3)CC2)cc1, O=C(NC1CCN(Cc2ccccc2)CC1)c1cc(Br)c(Br)[nH]1 is lower in inhibition: 1.55% for the first, 1.26% for the second.

Compared with Cc1ccc(NNC(=O)c2cccs2)cc1Cl, Cc1ccc(S(=O)(=O)N(C)C)cc1NC(=O)/C=C/c1cccs1 is lower in inhibition: 0.15% for the first, -6.43% for the second.

Going from COc1ccc(-c2nn(C)c(=O)c3ccccc23)cc1NC(=O)COc1ccccc1 to CCn1c(=O)c2cc(C(=O)Nc3cccc(C(C)=O)c3)sc2c2ccccc21, the inhibition falls from 3.07% to -4.44%.

Going from Cc1cc(CO)nn1-c1ccc([N+](=O)[O-])cc1 to O=c1[nH]n(-c2ccc([N+](=O)[O-])cc2)c(=O)c2ccccc12, the inhibition falls from -4.29% to -6.59%.

Compared with Cc1nnc(N/N=C/c2cccs2)[nH]c1=O, O=C(Nc1n[nH]c(C(F)(F)F)n1)c1cccs1 is higher in inhibition: -0.86% for the first, 5% for the second.

First: CC(C)S(=O)(=O)c1csc(NC(=O)Nc2ccc(Cl)cc2)c1Cl
Second: Cc1cccc(NC(=S)Nc2ccc(Cl)c(Cl)c2)c1
The inhibition of the first is higher: 3.02% for the first, 0.05% for the second.

First: COc1ccc(N2CCN(C(=O)CNC(=O)c3ccc(C(C)(C)C)cc3)CC2)cc1
Second: COc1ccc(C(=O)Nc2ccc(F)cc2F)cc1
The inhibition of the first is higher: 12.8% for the first, -13.8% for the second.

Compared with C/C(=N/NC(=O)c1ccc(NC(=O)c2ccc(F)cc2)cc1)c1ccccc1, Cc1ccc(NC(=O)c2ccn(C(=O)Nc3ccccc3)n2)c(C)c1 is lower in inhibition: 3.8% for the first, 1.51% for the second.

Compared with O=C(Nc1nsc(-c2ccccc2)n1)c1ccncc1, O=C(Cc1ccccc1)N1N=C(c2ccncc2)CC1(O)C(F)(F)F (configuration not stated) is lower in inhibition: 3.88% for the first, 2.25% for the second.

Going from S=c1[nH]nc(-c2ccncc2)n1/N=C/c1ccccc1Cl to O=C(Nn1cnc2ccccc2c1=O)c1ccc([N+](=O)[O-])cc1Cl, the inhibition rises from -3.11% to 6.94%.

Compared with Cc1ccc(SC(C)C(=O)NCc2ccc(F)cc2)cc1 (configuration not stated), Cc1ccc(C(=O)Nc2sc(Cc3ccc4c(c3)OCO4)c(C)c2C(N)=O)cc1 is higher in inhibition: -10% for the first, 2.74% for the second.

Compared with Cc1c(-c2ccccc2)n[nH]c1C(=O)N=Nc1c(O)[nH]c2ccccc12, O=C(Nc1ccccc1)Nc1nnc(COc2ccccc2F)s1 is higher in inhibition: -11.5% for the first, -0.32% for the second.

Going from Cn1nnc(NC(=O)CSc2ncn[nH]2)n1 to COc1ccc(Cl)cc1CSc1ncn[nH]1, the inhibition falls from -4.19% to -8.18%.

Going from CC1CN(CCOc2ccccc2[N+](=O)[O-])CC(C)O1 (configuration not stated) to COCC1CCCN(Cc2cn[nH]c2-c2cc3ccccc3o2)C1 (configuration not stated), the inhibition falls from 1.06% to -10.5%.

First: CC1=NCCN1S(=O)(=O)c1cccc([N+](=O)[O-])c1
Second: N/C(=N\OS(=O)(=O)c1cccc([N+](=O)[O-])c1)c1ccncc1
The inhibition of the first is higher: 2.02% for the first, -6.25% for the second.

First: CCCC(=O)OCC(=O)Nc1cc(Cl)ccc1[N+](=O)[O-]
Second: CCOC(=O)N/N=C1\CC(C)S(=O)(=O)c2ccc(Cl)cc21 (configuration not stated)
The inhibition of the first is lower: -3.57% for the first, 28.2% for the second.

First: CN1CCN(C(=O)C2C3C=CC(C3)C2C(=O)O)CC1 (configuration not stated)
Second: CCN1CCN(C(=O)/C=C\C(=O)O)CC1
The inhibition of the first is lower: -0.84% for the first, -0.06% for the second.

Going from NS(=O)(=O)c1ccc(CCNC(=O)CCCn2c(SCC(=O)N3CCCC3)nc3ccsc3c2=O)cc1 to CCCCNC(=O)CSc1nc2ccc(NC(=O)CSc3nnc(N)s3)cc2s1, the inhibition rises from -6.72% to -6.44%.

Going from OCCC#Cc1ccc(CN2CCN(Cc3ccsc3)C(CCO)C2)cc1 (configuration not stated) to O=C(CC1C(=O)NCCN1Cc1ccc(-c2ccccc2)cc1)NCC1CCOCC1 (configuration not stated), the inhibition falls from -1.75% to -6.7%.

Compared with O=C(CSc1cccc[n+]1[O-])c1ccc(Cl)cc1, CCCC(=O)n1nc(-c2ccccc2)nc1N is higher in inhibition: -1.76% for the first, 27.1% for the second.

Compared with Cc1ccc(N(C(=O)Cc2cccs2)C(C(=O)NCC2CCCO2)c2ccncc2)cc1 (configuration not stated), COC(=O)c1ccc(-c2noc(CN(Cc3ccccn3)CC3CCCO3)n2)cc1 (configuration not stated) is higher in inhibition: 0.6% for the first, 21.1% for the second.

First: CCN1CC(CN(C)Cc2nc(-c3ccc(Cl)cc3)no2)CC1=O (configuration not stated)
Second: Cc1nnc(SCC(=O)N2CCc3ccccc3C2)s1
The inhibition of the first is lower: -8.96% for the first, 7.65% for the second.

First: Cc1c(C(=O)O)nnn1-c1nonc1N
Second: Cc1ccc(C)c(NC(=O)C2CCCN2C(=O)OC(C)(C)C)c1 (configuration not stated)
The inhibition of the first is higher: 2.29% for the first, 1.35% for the second.

Compared with O=C(NC(=S)Nc1cc(C(F)(F)F)ccc1N1CCOCC1)c1ccc(-c2cccc(Cl)c2)o1, COc1cccc(NC(=O)C2CCCN2C(=O)OCc2ccccc2)c1 (configuration not stated) is lower in inhibition: -10.3% for the first, -12.3% for the second.

Going from CC1(OC(=O)CCc2ccccc2)C(=O)C=C2C=C(c3ccc(C#N)cc3)N(CCc3ccccn3)C=C2C1=O (configuration not stated) to COc1ccc(NC(=O)C2=C(C)NC(=O)NC2c2ccccc2[N+](=O)[O-])cc1 (configuration not stated), the inhibition rises from -12.4% to -0.08%.

Compared with S=C(Nc1ccc(Br)cc1Cl)N1CCC2(CC1)OCCO2, CCN1CCN(c2nc(Nc3cc(OC)ccc3OC)nc(Nc3cc(OC)ccc3OC)n2)CC1 is lower in inhibition: -1.42% for the first, -2.15% for the second.

Compared with Cc1nc(SCC(=O)N2CC(=O)Nc3ccccc32)c2c(C)c(C)sc2n1, Cc1cc(=O)[nH]c(S)c1C#N is lower in inhibition: -0.55% for the first, -5% for the second.

With CSCC[C@H](NC(=O)NC1CCCC1)C(=O)O the inhibition was -3.12%.

CSc1nc(-c2ccco2)nn1C(=O)CCc1ccccc1 was tested, and the inhibition was 99.4% (active).
In the case of COc1ccc(-c2nn(C)c(=O)c3ccccc23)cc1CNC(=O)C1CCCCC1, the inhibition is reported as 70.8% (active).
In the case of COC(=O)c1nc(NC(=O)c2ccc(F)cc2)n[nH]1, the inhibition is reported as 94.8% (active).
COC(=O)c1nc(NC(=O)c2ccccc2)n[nH]1 was tested, and the inhibition was 98.4% (active).
For COC(=O)c1nc(NC(=O)c2ccc(C(C)(C)C)cc2)n[nH]1, the inhibition was 58.9% (active).
In the case of ClC1(Cl)CC1CSc1ncn[nH]1 (configuration not stated), the inhibition is reported as 102% (active).
C/C(=C/C(=O)N1CCN(C)CC1)C(=O)O was tested, and the inhibition was 103% (active).
With CN(Cc1ccccn1)Cc1nc(-c2ccc(Cl)cc2)no1 the inhibition was 57.7% (active).
In the case of Cc1cccc(NC(=S)NC23CN4CN(CN(C4)C2)C3)c1, the inhibition is reported as 53.8% (active).
COc1ccc(CC(=O)n2nc(-c3cccnc3)nc2N)cc1 was tested, and the inhibition was 89.7% (active).
For Cc1nc(SCC(=O)N2CCc3ccccc3C2)c2c(C)c(C)sc2n1, the inhibition was 103% (active).
In the case of Cc1ccc(C)c(NC(=O)C2Cc3ccccc3CN2C(=O)OCc2ccccc2)c1 (configuration not stated), the inhibition is reported as 104% (active).
